Experimental data: ChEMBL document CHEMBL3352770, “Click chemistry inspired synthesis and bioevaluation of novel triazolyl derivatives of osthol as potent cytotoxic agents” (Eur J Med Chem, 2014)

Columns and labels:
COLO 205 [1] = assay: Cytotoxicity against human COLO205 cells after 24 hrs by MTT assay; assay type: functional, cell-based; settings: COLO 205, 24 h
Procedure, shortened: (§1)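 Cells kept in DMEM with 10% foetal calf serum, penicillin and streptomycin, at 37 °C under 5% CO2. For assays serum lowered to 3%. Cells treated with test material at 0.04–60 µM for 24 h, then MTT (250 µg/mL) for 3 h. Formazan OD read at 570 nm. IC50 by non-linear regression, mean of triplicates. BEZ-235 as positive control.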

[2] = Cytotoxicity against human HCT116 cells after 24 hrs by MTT assay; assay type: functional, cell-based; settings: HCT-116, 24 h; procedure, shortened: as §1
[3] = Cytotoxicity against human NCI-H322 cells after 24 hrs by MTT assay; assay type: functional, cell-based; settings: NCI-H322, 24 h; procedure, shortened: as §1
A-431 = assay: Cytotoxicity against human A431 cells after 24 hrs by MTT assay; assay type: functional, cell-based; settings: A-431, 24 h; procedure, shortened: as §1
T47D = assay: Cytotoxicity against human T47D cells after 24 hrs by MTT assay; assay type: functional, cell-based; procedure, shortened: as §1
A549 = assay: Cytotoxicity against human A549 cells after 24 hrs by MTT assay; assay type: functional, cell-based; settings: A549, 24 h; procedure, shortened: as §1
[4] = Cytotoxicity against human PC3 cells after 24 hrs by MTT assay; assay type: functional, cell-based; settings: PC-3, 24 h; procedure, shortened: as §1
COLO 205 [5] = assay: Induction of cell cycle arrest in human COLO205 cells assessed as accumulation at S phase at 1 uM after 48 hrs by propidium iodide staining based flow cytometry (reference value: 13.8%); assay type: functional
COLO 205 [6] = assay: Induction of mitochondrial membrane potential loss in human COLO205 cells at 1 uM after 48 hrs by Rh-123 staining based flow cytometry (reference value: 12.4%); assay type: functional
COLO 205 [7] = assay: Induction of apoptosis in human COLO205 cells assessed as accumulation at subG1 phase at 1 uM after 48 hrs by propidium iodide staining based flow cytometry (reference value: 12%); assay type: functional
COLO 205 [8] = assay: Induction of cell cycle arrest in human COLO205 cells assessed as accumulation at G2 phase at 1 uM after 48 hrs by propidium iodide staining based flow cytometry (reference value: 13.2%); assay type: functional
COLO 205 [9] = assay: Induction of cell cycle arrest in human COLO205 cells assessed as accumulation at G1 phase at 1 uM after 48 hrs by propidium iodide staining based flow cytometry (reference value: 45.7%); assay type: functional
COLO 205 [10] = assay: Induction of apoptosis in human COLO205 cells assessed as accumulation at subG1 phase after 48 hrs by propidium iodide staining based flow cytometry; assay type: functional, cell-based
Procedure, shortened: (§2)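 Colo-205 seeded at 5 × 10⁵ cells/ml in 6-well plates and grown 24 h. Treated at 1, 5, 10 and 25 µM for 48 h. Harvested, washed in PBS, fixed in 70% ethanol overnight at −20 °C. Stained 30 min in the dark with PI, EDTA, RNase and Triton X-100 in PBS. DNA content by flow cytometry, sub-G1 taken as apoptotic. Untreated/DMSO negative control; camptothecin 1 µM positive control; two experiments.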

COLO 205 [11] = assay: Induction of cell cycle arrest in human COLO205 cells assessed as accumulation at G1 phase at 5 uM after 48 hrs by propidium iodide staining based flow cytometry (reference value: 45.7%); assay type: functional; procedure, shortened: as §2
COLO 205 [12] = assay: Induction of apoptosis in human COLO205 cells assessed as accumulation at subG1 phase at 25 uM after 48 hrs by propidium iodide staining based flow cytometry (reference value: 12%); assay type: functional; procedure, shortened: as §2
COLO 205 [13] = assay: Induction of cell cycle arrest in human COLO205 cells assessed as accumulation at G1 phase at 10 uM after 48 hrs by propidium iodide staining based flow cytometry (reference value: 45.7%); assay type: functional; procedure, shortened: as §2
COLO 205 [14] = assay: Induction of cell cycle arrest in human COLO205 cells assessed as accumulation at G2 phase at 5 uM after 48 hrs by propidium iodide staining based flow cytometry (reference value: 13.2%); assay type: functional; procedure, shortened: as §2
COLO 205 [15] = assay: Induction of cell cycle arrest in human COLO205 cells assessed as accumulation at G2 phase at 25 uM after 48 hrs by propidium iodide staining based flow cytometry (reference value: 13.2%); assay type: functional; procedure, shortened: as §2
COLO 205 [16] = assay: Induction of cell cycle arrest in human COLO205 cells assessed as accumulation at G1 phase at 25 uM after 48 hrs by propidium iodide staining based flow cytometry (reference value: 45.7%); assay type: functional; procedure, shortened: as §2
COLO 205 [17] = assay: Induction of cell cycle arrest in human COLO205 cells assessed as accumulation at S phase at 25 uM after 48 hrs by propidium iodide staining based flow cytometry (reference value: 13.8%); assay type: functional; procedure, shortened: as §2
COLO 205 [18] = assay: Induction of cell cycle arrest in human COLO205 cells assessed as accumulation at S phase at 10 uM after 48 hrs by propidium iodide staining based flow cytometry (reference value: 13.8%); assay type: functional; procedure, shortened: as §2
COLO 205 [19] = assay: Induction of mitochondrial membrane potential loss in human COLO205 cells at 5 uM after 48 hrs by Rh-123 staining based flow cytometry (reference value: 12.4%); assay type: functional
COLO 205 [20] = assay: Induction of cell cycle arrest in human COLO205 cells assessed as accumulation at S phase at 5 uM after 48 hrs by propidium iodide staining based flow cytometry (reference value: 13.8%); assay type: functional; procedure, shortened: as §2
COLO 205 [21] = assay: Induction of cell cycle arrest in human COLO205 cells assessed as accumulation at G2 phase at 10 uM after 48 hrs by propidium iodide staining based flow cytometry (reference value: 13.2%); assay type: functional; procedure, shortened: as §2
COLO 205 [22] = assay: Induction of apoptosis in human COLO205 cells assessed as accumulation at subG1 phase at 5 uM after 48 hrs by propidium iodide staining based flow cytometry (reference value: 12%); assay type: functional; procedure, shortened: as §2
COLO 205 [23] = assay: Induction of apoptosis in human COLO205 cells assessed as accumulation at subG1 phase at 10 uM after 48 hrs by propidium iodide staining based flow cytometry (reference value: 12%); assay type: functional; procedure, shortened: as §2
COLO 205 [24] = assay: Induction of mitochondrial membrane potential loss in human COLO205 cells at 25 uM after 48 hrs by Rh-123 staining based flow cytometry (reference value: 12.4%); assay type: functional
COLO 205 [25] = assay: Induction of mitochondrial membrane potential loss in human COLO205 cells at 10 uM after 48 hrs by Rh-123 staining based flow cytometry (reference value: 12.4%); assay type: functional

For COc1ccc(/C=C\C(=O)O)c(OCc2cn(-c3nc4ccccc4s3)nn2)c1CC=C(C)C, the IC50 (COLO 205 [1]) was 20.2 µM, the IC50 [2] was 16.4 µM and the IC50 [3] was 23 µM. For the same molecule, the IC50 (A-431) was 20.8 µM, the IC50 (T47D) was 17.2 µM and the IC50 (A549) was 42.1 µM.
COc1ccc(/C=C\C(=O)O)c(OCc2cn(-c3ccc(CO)cc3)nn2)c1CC=C(C)C gave an IC50 [4] of 28.3 µM, an IC50 (COLO 205 [1]) of 19.3 µM and an IC50 [2] of 31.7 µM. The IC50 [3] was 27.1 µM, the IC50 (A-431) was 16.4 µM and the IC50 (T47D) was 40 µM.
Work on COc1ccc(/C=C\C(=O)O)c(OCc2cn(-c3cccc(C#N)c3)nn2)c1CC=C(C)C yielded an IC50 [4] of 45.5 µM, an IC50 (COLO 205 [1]) of 26.8 µM and an IC50 [2] of 35.3 µM. The IC50 [3] was 26.5 µM, the IC50 (A-431) was 22.9 µM and the IC50 (T47D) was 19.2 µM.
COc1ccc(-n2cc(COc3c(/C=C\C(=O)O)ccc(OC)c3CC=C(C)C)nn2)cc1 gave an IC50 [2] of 8.7 µM and an IC50 (A549) of 10.2 µM.
CC[C@@]1(O)C(=O)OCc2c1cc1n(c2=O)Cc2cc3ccccc3nc2-1 [CAMPTOTHECIN] gave an Activity (COLO 205 [5]) of 4.9%, an Activity (COLO 205 [6]) of 30.8% and an Activity (COLO 205 [7]) of 69.4%. For the same molecule, the Activity (COLO 205 [8]) was 2.2% and the Activity (COLO 205 [9]) was 11%.
In the case of Cn1c(=O)n(-c2ccc(C(C)(C)C#N)cc2)c2c3cc(-c4cnc5ccccc5c4)ccc3ncc21 [DACTOLISIB], the IC50 [4] is reported as 12.3 µM, the IC50 [2] is reported as 0.044 µM and the IC50 [3] is reported as 10.3 µM. The IC50 (A-431) was 12.5 µM and the IC50 (T47D) was 11.2 µM.
For COc1ccc(/C=C\C(=O)O)c(OCc2cn(-c3cccc([N+](=O)[O-])c3)nn2)c1CC=C(C)C, the IC50 [4] was 42.1 µM, the IC50 (COLO 205 [1]) was 6.9 µM and the IC50 [2] was 27.3 µM. It also gave an IC50 [3] of 43.2 µM, an IC50 (A-431) of 18.4 µM and an IC50 (T47D) of 15.4 µM.
Work on COc1ccc(/C=C\C(=O)O)c(OCc2cn(-c3ccccc3C#N)nn2)c1CC=C(C)C yielded an IC50 (COLO 205 [1]) of 3.2 µM, an IC50 [2] of 38.3 µM and an IC50 [3] of 14.4 µM. It also gave an IC50 (A-431) of 10.3 µM, an IC50 (T47D) of 8.8 µM and an IC50 (A549) of 38.6 µM.
In the case of COc1ccc(/C=C\C(=O)O)c(OCc2cn(-c3cccnc3Cl)nn2)c1CC=C(C)C, the IC50 [2] is reported as 23 µM, the IC50 [3] is reported as 42.2 µM and the IC50 (A-431) is reported as 32.6 µM. It also gave an IC50 (A549) of 5.6 µM.
In the case of COc1ccc(/C=C\C(=O)O)c(OCc2cn(-c3ccc(CC#N)cc3)nn2)c1CC=C(C)C, the Activity (COLO 205 [10]) is reported as “Dose-dependent effect”, the Activity (COLO 205 [11]) is reported as 46.8% and the IC50 [4] is reported as 26.4 µM. For the same molecule, the Activity (COLO 205 [12]) was 24.1%, the Activity (COLO 205 [13]) was 45% and the Activity (COLO 205 [5]) was 13.9%. The Activity (COLO 205 [14]) was 11.5%, the Activity (COLO 205 [15]) was 10.4% and the Activity (COLO 205 [16]) was 38.5%. For the same molecule, the IC50 (COLO 205 [1]) was 1.3 µM, the IC50 [2] was 4.9 µM and the Activity (COLO 205 [17]) was 13.2%. For the same molecule, the Activity (COLO 205 [18]) was 14.7%, the Activity (COLO 205 [6]) was 24.4% and the IC50 [3] was 41 µM. The IC50 (A-431) was 7.2 µM, the Activity (COLO 205 [19]) was 26.9% and the Activity (COLO 205 [20]) was 16.1%. For the same molecule, the IC50 (T47D) was 3.6 µM, the Activity (COLO 205 [21]) was 11.2% and the IC50 (A549) was 35.2 µM. The Activity (COLO 205 [7]) was 12.5%, the Activity (COLO 205 [8]) was 12.9% and the Activity (COLO 205 [9]) was 46.4%. The Activity (COLO 205 [22]) was 15.2%, the Activity (COLO 205 [23]) was 15.7% and the Activity (COLO 205 [24]) was 29.9%. For the same molecule, the Activity (COLO 205 [25]) was 29.7%.
Work on COc1cccc(-n2cc(COc3c(/C=C\C(=O)O)ccc(OC)c3CC=C(C)C)nn2)c1 yielded an IC50 [2] of 21.6 µM, an IC50 [3] of 25.2 µM and an IC50 (A-431) of 23.2 µM. It also gave an IC50 (T47D) of 20.4 µM and an IC50 (A549) of 42.7 µM.
